Sampled rows, rich in hits. Any-hit rate of the full collection: about 1.1%.
aDG glyco act – alpha-DG glycosylation activation; AID 624168; actives 0.22% (n = 360,000); activation, % at 10 µM; Pro5-aDG cells, alpha-DG glycosylation AlphaScreen (IIH6); 0% Pro5, 100% B10-LARGE cell signal;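 active = activation of at least 8% versus controls, or a plate z-score of at least 8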;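 note: Pro5 are CHO cells carrying HIG-tagged alpha-DG that lacks glycosylation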
CaV13 FRET inh – Disruptors of the CACNA1D IQ motif to Ca2+-dependent inactivation inhibitor domain association, primary screening, Förster resonance energy transfer in intact living …; HEK cells, CFP/YFP FRET ICDI-IQ, plate reader, 10 min; percent FRET-ratio fall versus neutral wells; inhibition, % at 12.3 µM; actives 0.098% (n = 340,000); AID 743397;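 active = mean replicate inhibition of at least 30% and at least 1% of replicates passing that level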
proCasp3 act – activates human procaspase-3; P42574; recombinant procaspase-3 D3A, Ac-DEVD-pNA absorbance 405 nm; activation, % at 8.5 µM; actives 0.11% (n = 330,000);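 active = activation above the mean of all tested compounds plus 3 SD, cut at about 21% in these data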
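Test system: Procaspase-3 D3A mutant, all three cleavage aspartates alanine | Dosing: Single dose, 8.5 µM nominal compound, 0.8% DMSO | Schedule: 1 h preincubation, 2 h reaction | Technique: 405 nm absorbance of p-nitroaniline, reads at 0 and 120 min | Repeats: One well per compound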
procasp7 counter – activates human procaspase-7, counter-screen for procaspase-3 activators | P55210 | recombinant procaspase-7, Ac-DEVD-pNA absorbance 405 nm; D23A/D198A/D206A triple mutant, cannot self-cleave; scale: DMSO 0, 5 µM enzyme 100 | activation, % at 8.5 µM | actives 0.093% (n = 330,000) | AID 463210;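 active = percent activation above the screen-wide mean plus 3 SD, cut at about 25% in these data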
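Material: Procaspase-7 triple mutant (PC-7 D3A) | Quantity: 2 µM procaspase-7 mutant as dispensed | Reagent: DEVD-pNA substrate | Times: 1 h preincubation, 2 h reaction | Technique: 405 nm absorbance of p-nitroaniline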
T cell modulator – T cell immune modulators affecting CD8 T cell-vesicle binding. actives 0.068% (n = 330,000). response (vesicle binding), % at 7 µM. 2C CD8+ T cell-vesicle binding, flow cytometry; hits give low values. AID 2052;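 active = response, share of CD8 T cells binding vesicles, and their 90th percentile fluorescence all below set limits, cut at about 80% in these data, passing the limit was not always enough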;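 note: values below 100% mean blocked vesicle binding to the CD8+ T cells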
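System: murine 2C transgenic CD8+ T lymphocytes; also added: QL9-loaded Drosophila micro-vesicles; times: binding 1.5 h at 37 °C; measured by: flow cytometry, PE anti-B7-1 (FL2) versus Alexa647 anti-CD8 (FL8), PFA-fixed; control set: Peptide-free naked vesicles (low) and QL9 vesicles with 0.7% DMSO vehicle (high)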
GRK2 inh – inhibitors of human GRK2 displacing RNA aptamer; AID 488847; bead flow cytometry, FAM-aptamer displacement from GRK2; actives 0.59% (n = 330,000); inhibition of aptamer binding, % at 10 µM;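 active = inhibition of aptamer binding above 40%, roughly 3 SD of noise, on plates passing a quality check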;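 note: median bead fluorescence of bound FAM aptamer so fluorescent compounds give negative values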
Target sequence (P25098 whole entry, looked up): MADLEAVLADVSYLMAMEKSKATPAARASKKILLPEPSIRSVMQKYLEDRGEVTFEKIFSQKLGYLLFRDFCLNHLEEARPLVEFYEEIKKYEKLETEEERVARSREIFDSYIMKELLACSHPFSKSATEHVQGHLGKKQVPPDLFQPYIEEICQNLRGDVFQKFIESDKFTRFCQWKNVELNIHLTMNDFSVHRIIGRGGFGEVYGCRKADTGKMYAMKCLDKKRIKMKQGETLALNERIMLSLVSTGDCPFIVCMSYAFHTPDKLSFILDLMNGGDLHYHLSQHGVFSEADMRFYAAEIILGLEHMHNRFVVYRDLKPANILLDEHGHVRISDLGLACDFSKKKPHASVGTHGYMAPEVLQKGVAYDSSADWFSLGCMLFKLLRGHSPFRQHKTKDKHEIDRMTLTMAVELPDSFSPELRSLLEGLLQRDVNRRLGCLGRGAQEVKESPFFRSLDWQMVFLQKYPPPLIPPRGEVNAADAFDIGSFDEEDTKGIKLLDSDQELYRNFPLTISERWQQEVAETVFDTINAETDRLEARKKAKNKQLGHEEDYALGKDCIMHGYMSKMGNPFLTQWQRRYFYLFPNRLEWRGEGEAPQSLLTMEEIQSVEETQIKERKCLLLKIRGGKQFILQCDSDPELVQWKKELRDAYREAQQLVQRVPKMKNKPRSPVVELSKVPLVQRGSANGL
GRK2 inh confirm – human GRK2 inhibition confirmation, cherry pick 1 | actives 4% (n = 2,000) | bead-bound GRK2, FAM-aptamer displacement, flow cytometry | aptamer displacement, % at 10 µM | shares compounds with GRK2 inh;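 active = aptamer displacement above 40%, near three times the noise of non-fluorescent compounds, on plates passing quality checks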;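 note: negative values mostly reflect intrinsic compound fluorescence rather than true enhancement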
FAM quench CP1 – quenches fluorescent RNA aptamer, GRK2 hit artifact; shares compounds with GRK2 inh; Carboxyfluorescein RNA aptamer on beads, flow cytometry quenching; hits give low values; fluorescence response (% of DMSO), % at 10 µM; 2,000 tested, under 10 active; AID 504580;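 active = compounds that quench the bead-bound fluorescent RNA probe, cutting fluorescence to under half of the solvent control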;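 note: counterscreen run without GRK2 so only probe quenching by compound is measured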
GRK2 CP2 – confirmation of human GRK2 inhibitors binding RNA aptamer site; shares compounds with GRK2 inh; bead-bound GRK2, FAM-aptamer displacement, flow cytometry; inhibition of aptamer binding, % at 10 µM; 360 tested, under 10 active; AID 504782;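 active = inhibition of aptamer binding above 40%, about triple the noise seen with nonglowing compounds, on plates passing quality control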;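 note: negative values mostly come from compounds that fluoresce themselves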
FAM quench CP2 – quenches fluorescent RNA aptamer, GRK2 hit artifact. shares compounds with GRK2 inh. carboxyfluorescein RNA aptamer beads, flow cytometry quenching; hits give low values. fluorescence response vs DMSO, % at 10 µM. 360 tested, under 10 active. AID 588494;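 active = response vs DMSO under 50%, meaning signal dropped by over half, treated as fluorescence quencher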;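 note: labelled aptamer on streptavidin beads without GRK2 as a quench counter-screen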
Each line names hits and unclear results; the compound was inactive in the other large screens (follow-up assays come after a bar, where shown).

C[C@]12C=CC(=O)C=C1CC[C@@H]1[C@@H]2C(=O)C[C@@]2(C)[C@H]1CC[C@]2(O)C(=O)COC(=O)CCC(=O)O	GRK2 inh 78 | GRK2 inh confirm inactive | FAM quench CP1 inactive
Cc1noc(C)c1COc1cccc(C(=O)NCc2cccc(Cl)c2)c1	none | GRK2 inh confirm inactive | FAM quench CP1 inactive
CCC(C)N(C(=O)CSc1nc(C)nc2ccccc12)C1CCS(=O)(=O)C1 (stereo not drawn)	none
CC(C)c1cc(C(=O)NC2CCCc3c2cnn3-c2ccccc2F)no1 (stereo not drawn)	GRK2 inh 69 | GRK2 inh confirm inactive | FAM quench CP1 inactive
Cc1cccc(C)c1-n1nnnc1C(c1ccnc2ccccc12)N1CCOCC1 (stereo not drawn)	none (no result: proCasp3 act, procasp7 counter, T cell modulator, GRK2 inh)
CCOC(=O)c1cccc(NC(=O)c2ccc(-n3cnnn3)cc2)c1	none | GRK2 inh confirm inactive | FAM quench CP1 inactive
CCc1nc2c(OCc3ccc(Cl)cc3)cccn2c1N(C)C(=O)c1ccc(C)cc1	none (no result: proCasp3 act, procasp7 counter, T cell modulator, GRK2 inh)
NC(=O)C[C@H]1NC(=O)[C@H](CCC(=O)O)NC(=O)c2cc([N+](=O)[O-])cc(I)c2NCCC[C@@H](C(N)=O)NC1=O	none
COc1ccc(S(=O)(=O)N2CCCCCC2)cc1NC(=O)CCNC(=O)c1ccc(Cl)cc1	none (no result: proCasp3 act, procasp7 counter, T cell modulator, GRK2 inh)
O=C(O)C1Nc2c(Cl)cc(Cl)c(Cl)c2C2C=CCC12 (stereo not drawn)	GRK2 inh 59 | GRK2 inh confirm inactive | FAM quench CP1 inactive
Cc1[nH]c(=O)[nH]c(=O)c1S(=O)(=O)Nc1ccc(F)c(Cl)c1	GRK2 inh 47 (no result: proCasp3 act, procasp7 counter) | GRK2 inh confirm inactive | FAM quench CP1 inactive
CCCCCCCCN1C(=O)[C@@H](CC(=O)NCCCOCCCC)C[C@@]2(C(=O)OC)C1=C[C@H](C1CCCC1)O[C@@H]2C	none (no result: aDG glyco act, proCasp3 act, procasp7 counter, T cell modulator, GRK2 inh)
Cc1cc(OCC(=O)N(Cc2ccco2)c2c(N)n(Cc3ccccc3)c(=O)[nH]c2=O)ccc1Cl	none | GRK2 inh confirm inactive | FAM quench CP1 inactive
Cn1c(C(=O)N2CCCC(C(=O)NCCCSC3CCCCC3)C2)cc2sccc21 (stereo not drawn)	none (no result: CaV13 FRET inh) | GRK2 inh confirm inactive | FAM quench CP1 inactive
CCN1CCc2c(sc(NC(=O)Cc3ccccc3)c2C(N)=O)C1	none
O=C(COc1ccccc1N1C(=O)c2ccccc2C1=O)c1ccc(Cl)cc1	GRK2 inh 73 | GRK2 inh confirm inactive | FAM quench CP1 inactive
CC1CCc2c(sc(NC(=O)c3ccc(-c4ccccc4[N+](=O)[O-])o3)c2C#N)C1 (stereo not drawn)	GRK2 inh 73.0 (no result: CaV13 FRET inh) | GRK2 inh confirm inactive | FAM quench CP1 inactive
O=C(c1cnn2c(C(F)F)cc(-c3ccccc3)nc12)N1CCCCC1c1cccnc1 (stereo not drawn)	none
CC(C)c1[nH]nc2c1C(c1cccc(C(F)(F)F)c1)N(Cc1ccccc1)C2=O (stereo not drawn)	none (no result: aDG glyco act, proCasp3 act, procasp7 counter, T cell modulator, GRK2 inh)
CCCNC(=O)C(Cc1cccc(C#N)c1)NC(=O)c1ccc(C#N)cc1 (stereo not drawn)	GRK2 inh 82 | GRK2 inh confirm inactive | FAM quench CP1 inactive
C=CCN=C1NC(c2ccccc2C(F)(F)F)C(C(=O)OC)=C(C)N1Cc1ccccc1C(F)(F)F (stereo not drawn)	none (no result: aDG glyco act, proCasp3 act, procasp7 counter, T cell modulator, GRK2 inh)
C=CCN=C1NC(c2cccc(F)c2)C(C(=O)OC)=C(C)N1Cc1cccc(C(F)(F)F)c1 (stereo not drawn)	none (no result: aDG glyco act, proCasp3 act, procasp7 counter, T cell modulator, GRK2 inh)
CNc1snc(C)c1C(=O)OCC(=O)c1ccc(Cl)cc1	GRK2 inh 51 | GRK2 inh confirm inactive | FAM quench CP1 inactive
Cc1cc(NS(=O)(=O)c2ccc(NC(=O)c3c(F)c(F)c(F)c(F)c3F)cc2)nc(C)n1	GRK2 inh 56 | GRK2 CP2 inactive | FAM quench CP2 inactive
O=S(=O)(NCc1ccccc1)c1cc(Br)ccc1Br	none (no result: aDG glyco act, proCasp3 act, procasp7 counter, T cell modulator, GRK2 inh)
CCN1CCN(CC(=O)N2N=CCC2c2ccccc2)CC1 (stereo not drawn)	GRK2 inh 100 | GRK2 inh confirm inactive | FAM quench CP1 inactive
Cc1ccc(S(=O)(=O)NCC2COc3ccccc3O2)cc1 (stereo not drawn)	none
CCCCOCC1CN(CCCC)S(=O)(=O)c2c(cccc2N(C)S(=O)(=O)c2ccc(C)cc2)O1 (stereo not drawn)	none (no result: aDG glyco act, proCasp3 act, procasp7 counter, T cell modulator, GRK2 inh)
C=CCSC1=C(C#N)C(c2ccccc2OC)CC(=O)N1 (stereo not drawn)	none
COc1cc([C@@H]2C[C@H]3CN(c4ccccc4)C(=O)[C@]34CCCN24)cc(OC)c1OC	none
O=C(NNC(=S)NCc1ccccc1)c1ccc2c(c1)OCO2	none
O=C(Nn1cnnc1)c1ccc(Cl)cc1[N+](=O)[O-]	GRK2 inh 93 | GRK2 inh confirm inactive | FAM quench CP1 inactive
Cc1ccc2oc(C(=O)N(C)Cc3ccon3)c(C)c2c1	GRK2 inh 92 | GRK2 inh confirm inactive | FAM quench CP1 inactive
COc1ccc(OC)c(NC(=O)CN(Cc2ccc(F)cc2)C2CCCCC2)c1	none
CCc1nnc(NC(=O)CCS(=O)(=O)c2ccccc2)s1	none | GRK2 inh confirm inactive | FAM quench CP1 inactive
O=C1C(Cl)=C(N2CCCCCC2)C(=O)N1c1ccccc1Cl	none
O=C(O)c1cccc(-c2ccc(/C=c3/sc4nc5ccccc5n4c3=O)o2)c1	GRK2 inh 50 | GRK2 inh confirm inactive | FAM quench CP1 inactive
Cc1cc(OCC(=O)Nn2cnnc2)ccc1Br	GRK2 inh 71 | GRK2 inh confirm inactive | FAM quench CP1 inactive
CCOC(=O)C1=C(O)/C(=C/c2ccccn2)SC1=Nc1ccc(Cl)cc1	none
Cc1ccc(CN2CCN(CC(C)C)C(CCO)C2)s1 (stereo not drawn)	GRK2 inh 97 | GRK2 inh confirm inactive | FAM quench CP1 inactive
O=C(COc1cccc(C(F)(F)F)c1)NNC(=O)Cc1ccc(S(=O)(=O)N2CCOCC2)s1	none
Nc1[nH]ncc1-c1ccc(Cl)cc1	GRK2 inh 99 | GRK2 inh confirm inactive | FAM quench CP1 inactive
O=C(Nc1ccccc1N1CCOCC1)c1cc(=O)[nH]c2ccccc12	GRK2 inh 82 | GRK2 inh confirm inactive | FAM quench CP1 inactive
CC(C)(C)n1cnc2cc(NCc3ccccc3O)ccc21	none | GRK2 inh confirm inactive | FAM quench CP1 inactive
CC(=Nc1ccccc1)C1=C(O)CCCC1=O	none | GRK2 inh confirm inactive | FAM quench CP1 inactive
CCCCc1nnc(NC(=O)CCS(=O)(=O)c2ccc(C)cc2)s1	none | GRK2 inh confirm inactive | FAM quench CP1 inactive
Cc1ccc(OCCCC(=O)N(C)CC(=O)Nc2ccccc2Cl)cc1	none
CCOc1cc2[nH]c(=S)n(C3CC3)c(=O)c2cc1OCC	GRK2 inh 41 | GRK2 inh confirm inactive | FAM quench CP1 inactive
